Assay results taken from ChEMBL document CHEMBL3407339, “A novel series of thiazolyl-pyrazoline derivatives: synthesis and evaluation of antifungal activity, cytotoxicity and genotoxicity” (Eur J Med Chem, 2015).
Values after ≈ are worked out from the molar mass of the structure shown.

Legend:
[Candida] zeylanoides = Antifungal activity against Candida zeylanoides NRLL Y 1774 after 48 hrs by broth microdilution assay; assay type: functional; conditions: Dujonia zeylanoides, NRLL Y 1774, 48 h
Summary of the method: (§1)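 Broth microdilution of DMSO stocks serially diluted in sterile water (4 to 0.0039 mg/mL). Yeasts grown on SDA at 37 °C for 24 h, suspended in double-strength PDB at 10⁵ spores/mL. Incubated at 37 °C for 48 h, then sprayed with 0.5% aqueous TTC. MIC = lowest concentration inhibiting visible growth. Ketoconazole reference.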

Fusarium solani = experiment: Antifungal activity against Fusarium solani NRRL 13414 after 72 hrs by broth microdilution assay; assay type: functional; conditions: NRRL 13414, 72 h
Summary of the method: (§2)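 Compounds dissolved in DMSO, diluted in sterile distilled water from 4 to 0.0039 mg/mL. Molds grown on PDA at 25 °C for 5 days, suspended in double-strength PDB at 10⁵ spores/mL. Incubated at 25 °C for 72 h; mycelial growth read under stereo microscope. MIC = lowest concentration inhibiting visible growth. Ketoconazole reference.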

Aspergillus flavus = experiment: Antifungal activity against Aspergillus flavus NRRL 980 after 72 hrs by broth microdilution assay; assay type: functional; conditions: NRRL 980, 72 h; summary of the method: as §2
Aspergillus parasiticus = experiment: Antifungal activity against Aspergillus parasiticus NRRL 465 after 72 hrs by broth microdilution assay; assay type: functional; conditions: NRRL 465, 72 h; summary of the method: as §2
Candida parapsilosis = experiment: Antifungal activity against Candida parapsilosis NRLL Y 12696 after 48 hrs by broth microdilution assay; assay type: functional; conditions: Lodderomyces parapsilosis, NRLL Y 12696, 48 h; summary of the method: as §1
Pichia kudriavzevii = experiment: Antifungal activity against Candida krusei NRLL Y 7179 after 48 hrs by broth microdilution assay; assay type: functional; conditions: NRLL Y 7179, 48 h; summary of the method: as §1
Nakaseomyces glabratus = experiment: Antifungal activity against Candida glabrata clinical isolate after 48 hrs by broth microdilution assay; assay type: functional; summary of the method: as §1
Candida albicans = experiment: Antifungal activity against Candida albicans ATCC 90028 after 48 hrs by broth microdilution assay; assay type: functional; conditions: ATCC 90028, 48 h; summary of the method: as §1
Aspergillus niger = experiment: Antifungal activity against Aspergillus niger ATCC 1094 after 72 hrs by broth microdilution assay; assay type: functional; conditions: ATCC 1094, 72 h; summary of the method: as §2
Candida tropicalis = experiment: Antifungal activity against Candida tropicalis NRLL Y 12968 after 48 hrs by broth microdilution assay; assay type: functional; conditions: NRLL Y 12968, 48 h; summary of the method: as §1
A549 = experiment: Antiproliferative activity against human A549 cells after 24 hrs by XTT assay; assay type: functional, cell-based; conditions: A549, 24 h
Summary of the method: (§3)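 A549 cells in RPMI and NIH/3T3 cells in DMEM, each with fetal calf serum, antibiotics and 7.5% NaHCO₃, at 37 °C, 5% CO₂. Seeded at 20,000 cells/well, 24 h, then compounds added in medium at 500–3.9 doses (final DMSO <0.1%) for 24 h. XTT read after 3 h at 480 nm (ref 680 nm). IC₅₀ by non-linear regression; triplicates; cisplatin control.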

[1] = Cytotoxicity against mouse NIH/3T3 cells after 24 hrs by XTT assay; assay type: cell-based; conditions: NIH3T3, 24 h; summary of the method: as §3

`Fc1ccc(-c2csc(N3N=C(c4ccc(Cl)s4)CC3c3ccc(F)cc3)n2)cc1` (stereo unspecified) showed an MIC ([Candida] zeylanoides) of 250 µg/mL (≈ 546 µM), an MIC (Fusarium solani) of 250 µg/mL (≈ 546 µM) and an MIC (Aspergillus flavus) of 125 µg/mL (≈ 273 µM). For the same compound, the MIC (Aspergillus parasiticus) was 250 µg/mL (≈ 546 µM), the MIC (Candida parapsilosis) was 250 µg/mL (≈ 546 µM) and the MIC (Pichia kudriavzevii) was 250 µg/mL (≈ 546 µM). For the same compound, the MIC (Nakaseomyces glabratus) was 250 µg/mL (≈ 546 µM), the MIC (Candida albicans) was 250 µg/mL (≈ 546 µM) and the MIC (Aspergillus niger) was 250 µg/mL (≈ 546 µM). It also gave an MIC (Candida tropicalis) of 250 µg/mL (≈ 546 µM), an IC50 (A549) greater than 500 µg/mL and an IC50 [1] greater than 500 µg/mL.

Compound `CC(=O)N1CCN(c2ccc(OCC3COC(Cn4ccnc4)(c4ccc(Cl)cc4Cl)O3)cc2)CC1` (stereo unspecified) [KETOCONAZOLE] has an MIC ([Candida] zeylanoides) of 250 µg/mL (≈ 470 µM), an MIC (Fusarium solani) of 62.5 µg/mL (≈ 118 µM) and an MIC (Aspergillus flavus) of 15.6 µg/mL (≈ 29.4 µM). For the same compound, the MIC (Aspergillus parasiticus) was 7.81 µg/mL (≈ 14.7 µM), the MIC (Candida parapsilosis) was 15.6 µg/mL (≈ 29.4 µM) and the MIC (Pichia kudriavzevii) was 125 µg/mL (≈ 235 µM). It also gave an MIC (Nakaseomyces glabratus) of 62.5 µg/mL (≈ 118 µM), an MIC (Candida albicans) of 62.5 µg/mL (≈ 118 µM) and an MIC (Aspergillus niger) of 31.2 µg/mL (≈ 58.8 µM). For the same compound, the MIC (Candida tropicalis) was 125 µg/mL (≈ 235 µM).

In the case of `Cc1ccc(-c2csc(N3N=C(c4ccc(Cl)s4)CC3c3ccc(F)cc3)n2)cc1` (stereo unspecified), the MIC ([Candida] zeylanoides) is reported as 250 µg/mL (≈ 551 µM), the MIC (Fusarium solani) is reported as 250 µg/mL (≈ 551 µM) and the MIC (Aspergillus flavus) is reported as 250 µg/mL (≈ 551 µM). It also gave an MIC (Aspergillus parasiticus) of 250 µg/mL (≈ 551 µM), an MIC (Candida parapsilosis) of 250 µg/mL (≈ 551 µM) and an MIC (Pichia kudriavzevii) of 250 µg/mL (≈ 551 µM). It also gave an MIC (Nakaseomyces glabratus) of 125 µg/mL (≈ 275 µM), an MIC (Candida albicans) of 250 µg/mL (≈ 551 µM) and an MIC (Aspergillus niger) of 250 µg/mL (≈ 551 µM). For the same compound, the MIC (Candida tropicalis) was 250 µg/mL (≈ 551 µM), the IC50 (A549) was greater than 500 µg/mL and the IC50 [1] was greater than 500 µg/mL.

In the case of `Cc1ccc(C2=NN(c3nc(-c4ccc5c(c4)OCO5)cs3)C(c3ccc(F)cc3)C2)s1` (stereo unspecified), the MIC ([Candida] zeylanoides) is reported as 250 µg/mL (≈ 539 µM), the MIC (Fusarium solani) is reported as 250 µg/mL (≈ 539 µM) and the MIC (Aspergillus flavus) is reported as 250 µg/mL (≈ 539 µM). It also gave an MIC (Aspergillus parasiticus) of 250 µg/mL (≈ 539 µM), an MIC (Candida parapsilosis) of 250 µg/mL (≈ 539 µM) and an MIC (Pichia kudriavzevii) of 250 µg/mL (≈ 539 µM). It also gave an MIC (Nakaseomyces glabratus) of 250 µg/mL (≈ 539 µM), an MIC (Candida albicans) of 250 µg/mL (≈ 539 µM) and an MIC (Aspergillus niger) of 250 µg/mL (≈ 539 µM). The MIC (Candida tropicalis) was 250 µg/mL (≈ 539 µM), the IC50 (A549) was 173 µg/mL (≈ 374 µM) and the IC50 [1] was 125 µg/mL (≈ 270 µM).

For `Cc1ccc(C2=NN(c3nc(-c4ccc([N+](=O)[O-])cc4)cs3)C(c3ccc(F)cc3)C2)s1` (stereo unspecified), the MIC ([Candida] zeylanoides) was 250 µg/mL (≈ 538 µM), the MIC (Fusarium solani) was 250 µg/mL (≈ 538 µM) and the MIC (Aspergillus flavus) was 250 µg/mL (≈ 538 µM). It also gave an MIC (Aspergillus parasiticus) of 250 µg/mL (≈ 538 µM), an MIC (Candida parapsilosis) of 250 µg/mL (≈ 538 µM) and an MIC (Pichia kudriavzevii) of 250 µg/mL (≈ 538 µM). For the same compound, the MIC (Nakaseomyces glabratus) was 125 µg/mL (≈ 269 µM), the MIC (Candida albicans) was 250 µg/mL (≈ 538 µM) and the MIC (Aspergillus niger) was 250 µg/mL (≈ 538 µM). The MIC (Candida tropicalis) was 250 µg/mL (≈ 538 µM), the IC50 (A549) was 16.7 µg/mL (≈ 35.9 µM) and the IC50 [1] was 15.6 µg/mL (≈ 33.6 µM).

Work on `Cc1ccc(C2=NN(c3nc(-c4ccc(Cl)cc4)cs3)C(c3ccc(F)cc3)C2)s1` (stereo unspecified) yielded an MIC ([Candida] zeylanoides) of 250 µg/mL (≈ 551 µM), an MIC (Fusarium solani) of 250 µg/mL (≈ 551 µM) and an MIC (Aspergillus flavus) of 250 µg/mL (≈ 551 µM). It also gave an MIC (Aspergillus parasiticus) of 250 µg/mL (≈ 551 µM), an MIC (Candida parapsilosis) of 250 µg/mL (≈ 551 µM) and an MIC (Pichia kudriavzevii) of 250 µg/mL (≈ 551 µM). For the same compound, the MIC (Nakaseomyces glabratus) was 125 µg/mL (≈ 275 µM), the MIC (Candida albicans) was 250 µg/mL (≈ 551 µM) and the MIC (Aspergillus niger) was 250 µg/mL (≈ 551 µM). It also gave an MIC (Candida tropicalis) of 250 µg/mL (≈ 551 µM), an IC50 (A549) greater than 500 µg/mL and an IC50 [1] greater than 500 µg/mL.

Work on `Cc1ccc(C2=NN(c3nc(-c4ccc(C(F)(F)F)cc4)cs3)C(c3ccc(F)cc3)C2)s1` (stereo unspecified) yielded an MIC ([Candida] zeylanoides) of 250 µg/mL (≈ 513 µM), an MIC (Fusarium solani) of 250 µg/mL (≈ 513 µM) and an MIC (Aspergillus flavus) of 250 µg/mL (≈ 513 µM). The MIC (Aspergillus parasiticus) was 250 µg/mL (≈ 513 µM), the MIC (Candida parapsilosis) was 250 µg/mL (≈ 513 µM) and the MIC (Pichia kudriavzevii) was 250 µg/mL (≈ 513 µM). The MIC (Nakaseomyces glabratus) was 250 µg/mL (≈ 513 µM), the MIC (Candida albicans) was 250 µg/mL (≈ 513 µM) and the MIC (Aspergillus niger) was 250 µg/mL (≈ 513 µM). The MIC (Candida tropicalis) was 250 µg/mL (≈ 513 µM), the IC50 (A549) was greater than 500 µg/mL and the IC50 [1] was greater than 500 µg/mL.

`O=[N+]([O-])c1ccc(-c2csc(N3N=C(c4ccc(Cl)s4)CC3c3ccc(F)cc3)n2)cc1` (stereo unspecified) gave an MIC ([Candida] zeylanoides) of 250 µg/mL (≈ 516 µM), an MIC (Fusarium solani) of 250 µg/mL (≈ 516 µM) and an MIC (Aspergillus flavus) of 250 µg/mL (≈ 516 µM). The MIC (Aspergillus parasiticus) was 250 µg/mL (≈ 516 µM), the MIC (Candida parapsilosis) was 250 µg/mL (≈ 516 µM) and the MIC (Pichia kudriavzevii) was 250 µg/mL (≈ 516 µM). For the same compound, the MIC (Nakaseomyces glabratus) was 125 µg/mL (≈ 258 µM), the MIC (Candida albicans) was 250 µg/mL (≈ 516 µM) and the MIC (Aspergillus niger) was 250 µg/mL (≈ 516 µM). The MIC (Candida tropicalis) was 250 µg/mL (≈ 516 µM), the IC50 (A549) was greater than 500 µg/mL and the IC50 [1] was greater than 500 µg/mL.

`Cc1ccc(C2=NN(c3nc(-c4ccc(F)cc4)cs3)C(c3ccc(F)cc3)C2)s1` (stereo unspecified) showed an MIC ([Candida] zeylanoides) of 250 µg/mL (≈ 571 µM), an MIC (Fusarium solani) of 250 µg/mL (≈ 571 µM) and an MIC (Aspergillus flavus) of 250 µg/mL (≈ 571 µM). For the same compound, the MIC (Aspergillus parasiticus) was 250 µg/mL (≈ 571 µM), the MIC (Candida parapsilosis) was 250 µg/mL (≈ 571 µM) and the MIC (Pichia kudriavzevii) was 250 µg/mL (≈ 571 µM). The MIC (Nakaseomyces glabratus) was 125 µg/mL (≈ 286 µM), the MIC (Candida albicans) was 250 µg/mL (≈ 571 µM) and the MIC (Aspergillus niger) was 250 µg/mL (≈ 571 µM). The MIC (Candida tropicalis) was 250 µg/mL (≈ 571 µM), the IC50 (A549) was 125 µg/mL (≈ 286 µM) and the IC50 [1] was greater than 500 µg/mL.
